# Hits are enriched below; roughly 1.8% of the tested compounds scored in any of these assays.
# HTRA1 inh: blocks human HTRA1 serine peptidase; Q92743; recombinant HTRA1, FP-rhodamine activity-based probe, fluorescence polarization; inhibition, % at 5.96 µM; actives 0.5% (n = 340,000); in the data active = inhibition above about 36%;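 note: 0% = enzyme with DMSO and 100% = wells lacking enzyme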
# Tn6 DDE FP: inhibitors of Tn6 peptide binding to human fibrin DD(E); P02675; Fibrin DD(E) TRITC-Tn6 fluorescence polarization displacement; inhibition, % at 8.3 µM; actives 0.21% (n = 370,000); AID 720509;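 active = inhibition above a per-campaign cutoff: mean of compounds within control limits plus 3 SD, cut at about 15% in these data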;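 note: 0% = median of all compound wells on the plate and 100% = blocking peptide control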
# ABHD4 inh: ABHD4 (mouse) inhibition, primary FP screen. purified mABHD4, FP-Rh probe fluorescence polarization. inhibition, % at 8.92 µM. actives 0.54% (n = 370,000). AID 720543;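 active = inhibition exceeding the mean over every tested compound plus 3 SD, cut at about 30% in these data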;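 note: 0% = plate median of compound wells and 100% = S159A mutant with DMSO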
#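 System: mouse ABHD4 enzyme, wild type / Medium: HEPES pH 7.0, NaCl, Pluronic buffer / Reagent: FP-Rh activity-based fluorescent probe / Control set: S159A mutant high control, sample median low control / Detection: fluorescence polarization with parallel and perpendicular emission, 525/598 nm / Schedule: 45 min + 60 min at 25 °C / Compound dosing: 8.92 µM, single dose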
# DDE Tn7 FP inh: DD(E)-Tn7 binding inhibition, primary FP screen; FP displacement of FITC-Tn7 peptide from fibrin DD(E); 0% = median of compound wells per plate; P02675; inhibition, % at 8.3 µM; actives 0.13% (n = 370,000);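 active = inhibition above the mean of compounds falling within the control limits plus 3 SD of them, cut at about 14% in these data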;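 note: 0% = plate median of compound wells and 100% = 10 µM Aha-Tn7 peptide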
#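 system = human fibrin DD(E) protein | quantity = DD(E) 2 µM final | medium = Tris/NaCl/CaCl2 buffer, pH 7.8 | also added = labelled Tn7 tracer, 0.1 µM | compound dosing = single point at 8.3 µM | timing = compound with protein 10 min, then 3 h after probe, room temperature | signal = FP measurement | benchmarks = Aha-Tn7 high control | repeats = one replicate per compound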
# TCR CD3 inh: human TCR-CD3 binding inhibition | TAMRA-labeled TCR probe fluorescence, biochemical | inhibition, % at 9.4 µM | actives 0.37% (n = 360,000) | AID 651800; in the data active = inhibition above about 19%;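 note: recombinant mutant TCR 2C K166C tagged with TAMRA read by polarization; 0% = receptor in buffer alone and 100% = receptor with positive control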
# SIAE inh: blocks human sialic acid acetylesterase | Q9HAT2 | SIAE FP-Rh probe binding, fluorescence polarization | inhibition, % at 9.66 µM | actives 0.69% (n = 370,000) | AID 1053197;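 active = inhibition above a cutoff: mean of compounds within the control limits plus 3 SD of those, cut at about 17% in these data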;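 note: 0% = plate median of compound wells and 100% = probe without SIAE protein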
# Target sequence (Q9HAT2 whole entry, looked up): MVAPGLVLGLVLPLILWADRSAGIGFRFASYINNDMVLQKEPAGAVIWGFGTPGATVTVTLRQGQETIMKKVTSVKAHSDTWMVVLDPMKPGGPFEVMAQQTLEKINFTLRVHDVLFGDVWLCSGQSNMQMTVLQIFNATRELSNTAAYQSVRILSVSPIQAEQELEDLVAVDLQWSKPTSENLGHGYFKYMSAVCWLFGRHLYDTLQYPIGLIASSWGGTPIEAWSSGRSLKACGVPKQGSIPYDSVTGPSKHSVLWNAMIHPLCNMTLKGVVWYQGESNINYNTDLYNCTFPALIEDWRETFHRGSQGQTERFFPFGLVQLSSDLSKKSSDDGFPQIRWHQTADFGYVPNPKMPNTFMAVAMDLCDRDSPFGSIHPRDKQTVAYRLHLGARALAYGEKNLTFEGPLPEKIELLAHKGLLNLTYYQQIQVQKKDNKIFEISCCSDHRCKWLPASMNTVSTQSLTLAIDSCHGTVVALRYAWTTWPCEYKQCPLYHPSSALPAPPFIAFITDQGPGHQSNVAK
# SIAE inh conf: confirmation of human SIAE inhibitors; shares compounds with SIAE inh; SIAE FP-Rh activity-based probe, fluorescence polarization; inhibition, % at 9.66 µM; actives 13% (n = 2,300);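 active = mean inhibition of the replicates above the hit cutoff set in the primary screen, cut at about 17% in these data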;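 note: 0% = SIAE with DMSO and probe and 100% = probe without SIAE; inhibitors lower polarization as more probe stays unbound to SIAE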
# An asterisk follows results filed as active; · = no result shown.
SMILES,HTRA1 inh,Tn6 DDE FP,ABHD4 inh,DDE Tn7 FP inh,TCR CD3 inh,SIAE inh,SIAE inh conf
CCCOn1nnnc1-c1ccccc1,2,-3,8,-1,5,18*,3
O=C(Nc1ccc(S(=O)(=O)Nc2nccs2)cc1)C1CCCCC1,-1,-5,-4,-6,5,20*,5
CCOc1cccc(C(=O)Nc2ccc(N(CC)CC)cc2)c1,4,-4,-1,8,0,7,·
Cc1ccc(NCC(O)C(O)C(O)CO)cc1C (configuration not stated),8,8,4,7,5,-11,·
S=C(NCc1ccc2[nH]c3c(c2c1)CCCC3)Nc1ccccc1,17,0,14,7,1,23*,9
COc1ccc(/C=N/Nc2nc(-c3ccc(Cl)cc3)cc(C(F)(F)F)n2)cc1OC,-12,-3,-14,-6,-2,20*,0
CC1CCC2(CCC(=O)N2CCCOC(=O)NC(C)(C)C)CC1 (configuration not stated),·,-4,0,4,·,47*,-5
C/C(=N\N=c1/sc2ccccc2n1C)c1ccc(N2CCOCC2)cc1,7,2,6,-5,-1,19*,6
CC(C)(C)CCN1CCC(CN2CCNC2=S)CC1,4,3,6,10,-7,18*,5
NNC(=O)c1cc2ccccc2cc1O,31,0,21,-1,5,18*,6
CC(=O)N(c1ccc2oc(=O)sc2c1)S(=O)(=O)c1ccccc1,15,-4,10,-1,6,-6,·
NC(Cc1ccc(C(F)(F)F)cc1)c1csc(NC(=O)Nc2ccccc2Cl)n1 (configuration not stated),·,-7,2,-10,1,20*,21*
COC(=O)C1=C(O)/C(=C\c2ccc(CNC(=O)C(=O)Nc3ccc(C)c(C)c3)o2)N=C1C,29,6,28,-4,-2,12,·
OCCCNc1ncnc2c1ncn2[C@H]1CN(Cc2ccc3c(c2)OCO3)C[C@@H](CO)O1,·,-2,-10,5,0,0,·
CC(C)C[C@H]1COc2cccc(F)c2S(=O)(=O)N1Cc1cn(Cc2ccc(C(F)(F)F)cc2)nn1,·,9,2,2,·,-7,·
CN(Cc1ccc2c(c1)CCCN2C)C(=O)[C@H]1O[C@@H](n2cnc3c(N)ncnc32)[C@H](O)[C@@H]1O,·,-6,4,-3,12,59*,47*
Cc1ccc(O)c(NC(=O)CSc2ccc(Cl)cc2)c1,-29,2,-15,7,1,4,·
Cn1c(=O)c2cc(S(=O)(=O)N3CCN(c4ccc(F)cc4)CC3)ccc2n(C)c1=O,·,2,5,4,·,-4,·
CCC(CCC(=O)Nc1cccc([N+](=O)[O-])c1)C(=O)O (configuration not stated),-3,5,2,-2,5,23*,4
C/C(=N\NC(=O)c1ccc([N+](=O)[O-])cc1)c1cc2ccccc2oc1=O,6,-7,9,1,6,17*,7
O=C(CSc1nnc(SCc2ccccc2)s1)N/N=C/c1c[nH]c2ccccc12,-4,-1,6,1,-3,1,·
O=C(Nc1ccc(Cl)c(Cl)c1)C1CCCN1S(=O)(=O)c1cccc2cccnc12 (configuration not stated),·,-5,-18,-2,·,8,·
O=C(N1CCCC1)n1c(Cc2ccccc2)nc2ccccc21,-4,-6,-1,-14,-2,19*,2
Cc1ccc(-n2c(CNc3ccc(F)cc3)nnc2SCC(=O)O)cc1,·,-8,2,-1,4,20*,4
COCc1cn(-c2ccc3c(c2)[C@@]2(CC(=O)N(C)C2c2ccccc2)C(=O)N3CC(C)C)nn1 (some centres not stated),·,0,3,-7,·,-58,·
SMILES,HTRA1 inh,Tn6 DDE FP,ABHD4 inh,DDE Tn7 FP inh,TCR CD3 inh,SIAE inh,SIAE inh conf
COCC(=O)N(C)[C@H]1C[C@H]2c3[nH]c4c(-c5ccc6c(c5)OCO6)cccc4c3CCN2C(=O)[C@H]1[C@H](C)O,·,0,12,-1,·,5,·
COP1(=O)CCOCC[C@H](CC(C)C)NC(=O)[C@H](CC(C)C)N1 (some centres not stated),·,4,0,8,·,3,·
COc1ccc(NC(=O)CCN2CCCCC2)cc1,3,1,-2,8,-4,1,·
O=C1C=C(c2ccccc2)C[C@@H](c2ccc(Cl)cc2)C1,-41,-7,-12,2,4,26*,0
COc1ccc(/C(C)=N/N=C2/NC(=O)CC(C(=O)O)S2)cc1 (configuration not stated),1,4,1,-6,5,22*,0
Cc1c(C)n(CCc2ccccc2)c2ncnc(NCCCO)c12,-10,-1,-4,1,6,18*,5
COc1cccc(CCNC(=O)CC2C(=O)NCCN2CC(C)(C)C)c1 (configuration not stated),-2,6,3,6,9,17*,-2
CC(=O)Nc1cc(-c2ccc(N3CCN(C)CC3)cc2)cn2c(-c3ccc(F)c(Cl)c3)cnc12,·,-2,28,-3,0,18*,15
Nc1ccc2nc(-c3cccc(-c4nc5ccc(N)cc5[nH]4)c3)[nH]c2c1,8,-37,-3,5,-10,26*,37*
CCCCCCCCNC(=O)C1CSCCS(=O)(=O)N1Cc1ccc(OC)cc1 (configuration not stated),·,-9,1,3,·,-1,·
C[C@]1(C(=O)NCCN2CCOCC2)C=C[C@@H](Cc2ccccc2)N1C(=O)c1ccccc1,19,5,-1,6,3,21*,-2
c1ccc(OCc2ccc(CCCN3CCOCC3)cc2)cc1,0,-7,3,-3,5,18*,-1
CCOC(=O)CC[C@H]1CC[C@]2(CCCN(C(=O)c3ccco3)C2)O1,·,3,0,-3,·,3,·
CCOC(=O)C(NC(=O)c1ccccc1)=C1C=C(C)OC(C)=C1,0,-5,3,-10,5,2,·
COC(=O)C(Cc1c[nH]c2ccccc12)NC(C)=O (configuration not stated),7,9,12,-4,7,2,·
Cc1ccc(S(=O)(=O)N2CCN(c3ccccc3)CC2)c(C)c1,-8,-4,2,-5,-6,22*,5
COC(=O)[C@]1(C#N)CC(=O)N(C(C)C)[C@@H]1c1ccccc1,·,-1,-2,0,·,-8,·
O=C(CCl)Nc1c(C(=O)Nc2ccc3c(c2)OCCO3)oc2ccccc12,-10,-2,-10,3,-11,20*,-7
CCCn1ncc([C@@H]2C[C@H]3CN(Cc4cccc(Cl)c4)C(=O)[C@]34CCCN24)c1C,5,5,-1,2,14,18*,-4
